Results reported in ChEMBL document CHEMBL1123268 (J Med Chem, 1986).

Key:
[1] = tested on: L1210; details: Mus musculus, at 100 mg/kg/day
[2] = tested on: P388; experiment: Number of cures from P388 leukemia in CD2F1 male mice as tumor-free survivors after day 60.; type: functional; details: for Cures (survivors/total): Mus musculus
Method in brief: (§1)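 Cures in P388-bearing CD2F1 male mice: 10^6 tumor cells ip on day 0, then ip treatment daily on days 1-9 in groups of six. Animals were observed up to 60 days, and tumor-free survivors were counted as cures.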

[3] = tested on: L1210; details: Mus musculus, at 100 mg/kg/day; remark: listed apart in the source
[4] = tested on: L1210; details: Mus musculus
[5] = tested on: P388; experiment: Antineoplastic activities against P388 leukemia in CD2F1 male mice.; type: functional
Method in brief: (§2)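 P388 leukemia: CD2F1 male mice (18-20 g, six per group) received 10^6 cells ip on day 0. Drug injected ip daily on days 1-9. Survival followed 30 days, with some groups to 60 days. Activity read as treated/control mean survival time (T/C), with %ILS calculated as [(T - C)/C] × 100. NCI protocol.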

[6] = tested on: P388; experiment: Antineoplastic activity against P388 leukemia in CD2F1 male mice and the average percentage weight change on day 5 was measured.; type: functional
Method in brief: (§3)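 Toxicity readout in the P388 model: CD2F1 male mice given 10^6 cells ip on day 0, then daily ip dosing for 9 days from day 1. Average percentage body-weight change on day 5 was taken as the measure of drug toxicity.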

[7] = tested on: L1210; details: Mus musculus; remark: listed apart in the source
[8] = tested on: P388; experiment: Antineoplastic activity against P388 leukemia in CD2F1 male mice and the percent increase in life span was measured on day 30.; type: functional
Method in brief: as §2

[9] = Therapeutic ratio as optimum dose/dose ILS40; details: read-out: Therapeutic ratio
Method in brief: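 Therapeutic ratio derived from the P388/L1210 survival data (CD2F1 male mice, ip daily dosing days 1-9). Optimum dose is the daily dose giving maximum increase in life span. ILS40 dose is the daily dose giving a 40% increase in life span over controls.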

[10] = tested on: P388; experiment: Compound was tested for number of cures from P388 leukemia in CD2F1 male mice as tumor-free survivors after day 60; 3/6; type: functional, Mus musculus
Method in brief: as §1

[11] = tested on: L1210; experiment: Compound was tested for anticancer activities against L1210 leukemia in CD2F1 male mice at dose of 50 mg/kg per day; 0/6; type: functional, Mus musculus
[12] = tested on: L1210; experiment: Anticancer activities against L1210 leukemia in CD2F1 male mice at dose of 50 mg/kg per day; type: functional; details: Mus musculus
[13] = tested on: P388; experiment: Compound was tested for its antineoplastic activities against P388 leukemia in CD2F1 male mice.; type: functional, Mus musculus
Method in brief: as §2

[14] = tested on: L1210; experiment: Compound was tested for anticancer activities against L1210 leukemia in CD2F1 male mice at dose of 50 mg/kg per day; 12.0/7; type: functional, Mus musculus
[15] = tested on: P388; experiment: Compound was tested for its antineoplastic activity against P388 leukemia in CD2F1 male mice and the percent increase in life span was measured on day 30.; type: functional, Mus musculus
Method in brief: as §2

[16] = tested on: L1210; experiment: Compound was tested for anticancer activities against L1210 leukemia in CD2F1 male mice at dose of 50 mg/kg per day; type: functional, Mus musculus
[17] = tested on: L1210; details: Mus musculus; remark: listed apart in the source
[18] = tested on: P388; experiment: Compound was tested for its antineoplastic activity against P388 leukemia in CD2F1 male mice and the average percentage weight change on day 5 was measured.; type: functional
Method in brief: as §3

[19] = tested on: L1210; experiment: (§4) Compound was tested for anticancer activities against L1210 leukemia in CD2F1 male mice at dose of 6.5 mg/kg per day; type: functional; details: Mus musculus
[20] = tested on: L1210; experiment: Compound was tested for anticancer activities against L1210 leukemia in CD2F1 male mice at dose of 6.5 mg/kg per day; 0/6; type: functional, Mus musculus
[21] = tested on: L1210; experiment: as §4; type: functional, Mus musculus
[22] = tested on: L1210; experiment: animal or person; type: functional; details: Mus musculus
[23] = tested on: P388; experiment: Compound was tested for number of cures from P388 leukemia in CD2F1 male mice as tumor-free survivors after day 60; 6/6; type: functional, Mus musculus
Method in brief: as §1

[24] = tested on: L1210; experiment: Compound was tested for anticancer activity against L1210 leukemia in CD2F1 male mice at dose of 50 mg/kg per day; type: functional, Mus musculus
[25] = tested on: L1210; experiment: Compound was tested for anticancer activity against L1210 leukemia in CD2F1 male mice at dose of 25 mg/kg per day; type: functional, Mus musculus
[26] = tested on: L1210; experiment: Compound was tested for anticancer activity against L1210 leukemia in CD2F1 male mice at dose of 50 mg/kg per day; 12.6/7; type: functional, Mus musculus
[27] = tested on: L1210; experiment: Compound was tested for anticancer activity against L1210 leukemia in CD2F1 male mice at dose of 25 mg/kg per day; 8.6/7; type: functional, Mus musculus
[28] = tested on: L1210; type: functional, Mus musculus
[29] = tested on: L1210; type: functional, Mus musculus; details: at 100 mg/kg/day
[30] = tested on: P388; experiment: Compound was tested for its antineoplastic activity against P388 leukemia in CD2F1 male mice.; type: functional, Mus musculus
Method in brief: as §2

[31] = tested on: L1210; experiment: Compound was tested for anticancer activities against L1210 leukemia in CD2F1 male mice at dose of 25 mg/kg per day; type: functional; details: Mus musculus
[32] = tested on: L1210; type: functional, Mus musculus; remark: listed apart in the source
[33] = tested on: L1210; experiment: Compound was tested for anticancer activities against L1210 leukemia in CD2F1 male mice at dose of 25 mg/kg per day; 0/6; type: functional, Mus musculus

CC1(C)CC(NC(=O)NP(=O)(N2CC2(C)C)N2CC2(C)C)C(C)(C)N1[O] (stereo not given)
ILS [1]: 48% | Cures (survivors/total) [2]: 0 | T/C [3]: 148% | Survivors at day 30 [4]: 0 | Optimal dose ([5]; Mus musculus): 90 | Weight change on day 5 ([6]; Mus musculus): 6.2% | T/C survival days [7]: 10.4 | ILS ([8]; Mus musculus): 56%

CC1(C)CC(OP(=S)(N2CC2)N2CC2)CC(C)(C)N1[O]
selectivity ratio [9]: 5.15 | Optimal dose [5]: 12 | ILS [8]: 103%

O=c1[nH]cc(F)c(=O)[nH]1 [FLUOROURACIL]
Cures [2]: 0 survivors/total | Optimal dose [5]: 200 | Weight change on day 5 [6]: -4% | ILS [8]: 79%

CC1(C)CC(NC(=O)NP(=O)(N2CC2)N2CC2)C(C)(C)N1[O] (stereo not given)
Cures [10]: 3 survivors/total | Survivors at day 30 [11]: 0 | selectivity ratio [9]: 22.5 | ILS at 50 mg/kg/day [12]: 72% | Optimal dose [5]: 90 | ILS40 [13]: 4 mg/kg/day | T/C survival days [14]: 12 | ILS max [15]: 387% | T/C [16]: 172% | ILS [8]: 178%

CC1(C)CC(NC(=O)NP(=O)(N2CC2(C)C)N2CC2(C)C)CC(C)(C)N1[O] (stereo not given)
ILS [1]: 64% | Cures (survivors/total) [2]: 0 | T/C [3]: 164% | T/C survival days [17]: 11.5 | Survivors at day 30 [4]: 0 | Optimal dose ([5]; Mus musculus): 90 | Weight change on day 5 ([18]; Mus musculus): 7.3% | ILS ([8]; Mus musculus): 62%

O=P(N1CC1)(N1CC1)N1CC1 [TEPA]
Cures [2]: 0 survivors/total | selectivity ratio [9]: 2.2 | Optimal dose [5]: 6 | Weight change on day 5 [6]: -4% | ILS40 [13]: 2.75 mg/kg/day | ILS [8]: 135%

CC1(C)CC(NP(=S)(N2CC2)N2CC2)CC(C)(C)N1[O]
selectivity ratio [9]: 2.73 | Optimal dose [5]: 25 | ILS [8]: 96%

S=P(N1CC1)(N1CC1)N1CC1 [THIOTEPA]
Cures [2]: 0 survivors/total | selectivity ratio [9]: 2.75 | Optimal dose [5]: 6 | Weight change on day 5 [6]: -2.1% | ILS40 [13]: 2.18 mg/kg/day | ILS at 6.5 mg/kg/day [19]: 55% | Survivors at day 30 [20]: 0 | T/C [21]: 155% | ILS [8]: 141%

CC1(C)CC(NC(=O)NP(=O)(N2CC2)N2CC2)CC(C)(C)N1[O]
ILS at 100 mg/kg/day [22]: 115% | Cures [23]: 6 survivors/total | T/C [24]: 181% | T/C [25]: 123% | Survivors at day 30 [11]: 0 | selectivity ratio [9]: 26.5 | T/C survival days [26]: 12.6 | ILS at 50 mg/kg/day [12]: 81% | T/C survival days [27]: 8.6 | T/C survival days [28]: 14 | T/C [29]: 215% | ILS40 [30]: 3.4 mg/kg/day | Optimal dose [30]: 90 | ILS at 25 mg/kg/day [31]: 23% | Survivors at day 30 [32]: 0 | Survivors at day 30 [33]: 0 | Weight change on day 5 [18]: -2.4% | ILS max [15]: 439% | ILS [8]: 170%
